Data: ChEMBL document CHEMBL5036380, “New Highly Potent NLRP3 Inhibitors: Furanochalcone Velutone F Analogues” (ACS Med Chem Lett, 2022)
The source made the active and inactive calls. The calls are words filed in the database; no cut-off is given here.

The molecules below were run on THP-1 (assay: Antiinflammatory activity in human THP-1 cells assessed as inhibition of LPS-induced IL-1beta secretion in LPS stimulation for 3 hrs followed by pretreatment for 40 min before induced with nigericin for 40 min measured by ELISA). Conditions: time 80 min; 1.333 h.
Format: functional
Summary of the method: (§1)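 THP-1 cells (2 × 10^5 cells/mL) differentiated with PMA (100 ng/mL) for 24 h. Next day, primed with LPS (1 μg/mL) for 3 h, then compound for 40 min, then nigericin (10 μM) for 40 min. IL-1β in supernatant measured by ELISA; % inhibition as mean ± SD of three independent experiments. The single-concentration screen used 2 μM.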

Row | SMILES | Activity [µM]
1 | COc1c(/C=C/C(=O)c2ccc(F)cc2)cc(OC)c2occc12 | 0.656
2 | COc1cc(-c2ccccc2NS(C)(=O)=O)c(OC)cc1/C=C/C(=O)c1ccc(F)cc1 | 0.407
3 | COc1cc(-c2ccccc2S(C)(=O)=O)c(OC)cc1/C=C/C(=O)c1ccc(F)cc1 | 0.325

Each molecule was assayed on Spleen (assay: Downregulation of IL-1beta level in spleen of LPS treated C57BL/6J mouse at 10 mg/kg, iv measured after 6 hrs by ELISA). Conditions: not given.

Row | SMILES | Activity
4 | COc1c(/C=C/C(=O)c2ccccc2)cc(OC)c2occc12 | Active

These molecules were tested on THP-1 (assay: Cytotoxicity against human THP-1 cells assessed as reduction in cell viability at 0.05 to 6.4 uM measured after 90 mins by CCK8 assay). Conditions: thp-1, 1.5 h, dose 0.05-6.4 µM.
Format: cell-based
Summary of the method: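 THP-1 cells preincubated with compound (0.05–6.4 μM) for 1.5 h; viability read by CCK8 assay.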

Row | SMILES | Activity
5 | COc1c(/C=C/C(=O)c2ccc(F)cc2)cc(OC)c2occc12 | Non-Toxic
6 | COc1cc(-c2ccccc2NS(C)(=O)=O)c(OC)cc1/C=C/C(=O)c1ccc(F)cc1 | Non-Toxic
7 | COc1cc(-c2ccccc2S(C)(=O)=O)c(OC)cc1/C=C/C(=O)c1ccc(F)cc1 | Non-Toxic

The molecules below were run on THP-1 (assay: Antiinflammatory activity in human THP-1 cells assessed as inhibition of LPS-induced IL-1beta secretion in LPS stimulation for 3 hrs followed by pretreatment at 2uM for 40 min before induced with nigericin for 40 min measured by ELISA). Conditions: THP-1, 1.333 h, time 80 min.
Format: functional
Summary of the method: as §1

Row | SMILES | inhibition at 2 µM [%]
8 | COc1c(/C=C/C(=O)c2ccccn2)cc(OC)c2occc12 | 56.9
9 | COc1cc(C(=O)/C=C/c2cc(OC)c3occc3c2OC)cc(OC)c1OC | 42
10 | COc1ccc(OC)c(/C=C/C(=O)c2ccc(F)cc2)c1 | 91.1
11 | COc1c(/C=C/C(=O)C2CC2)cc(OC)c2occc12 | 8.7
12 | COc1c(/C=C/C(=O)c2ccc(C(F)(F)F)cc2)cc(OC)c2occc12 | 50
13 | COc1c(/C=C/C(=O)c2ccc[nH]2)cc(OC)c2occc12 | 10.3
14 | COc1c(/C=C/C(=O)O)cc(OC)c2occc12 | 5.2
15 | COc1c(/C=C/C(=O)c2ccc(F)cc2)cc(OC)c2occc12 | 88.2
16 | COc1c(/C=C/C(=O)c2cccc(-c3cccs3)n2)cc(OC)c2occc12 | 15.9
17 | COc1cc(-c2ccoc2)c(OC)cc1/C=C/C(=O)c1ccc(F)cc1 | 38.5
18 | COc1c(/C=C/C(=O)c2ccccc2N)cc(OC)c2occc12 | 19.8
19 | C=CC(=O)N(Cc1cc(OC)c2occc2c1OC)c1ccccc1 | 31.8
20 | COc1c(/C=C/C(=O)c2cccc(C(F)(F)F)c2)cc(OC)c2occc12 | 64.7
21 | C=CC(=O)N(Cc1cc(OC)c2occc2c1OC)c1ccc(F)cc1 | 15
22 | COc1c(/C=C/C(=O)c2cccc(Br)n2)cc(OC)c2occc12 | 67.7
23 | COc1c(/C=C/C(=O)c2ccc(C#N)cc2)cc(OC)c2occc12 | 27.6
24 | COc1cc(-c2ccccc2NS(C)(=O)=O)c(OC)cc1/C=C/C(=O)c1ccc(F)cc1 | 101
25 | COc1c(/C=C/C(=O)c2ccc3ccccc3n2)cc(OC)c2occc12 | 32.1

Row | SMILES | inhibition at 2 µM [%]
26 | COc1c(/C=C/C(=O)c2cccc(C(F)(F)F)n2)cc(OC)c2occc12 | 32.4
27 | COc1c(/C=C/C(=O)c2ccccc2)cc(OC)c2occc12 | 50.8
28 | COc1c(C(=O)/C=C/c2ccccc2)cc(OC)c2occc12 | 15.5
29 | COc1c(/C=C/C(=O)c2ccccc2F)cc(OC)c2occc12 | 50.4
30 | COc1cc(/C=C/C(=O)c2ccc(F)cc2)c(OC)cc1C | 80.6
31 | COc1cc(-c2ccccc2S(C)(=O)=O)c(OC)cc1/C=C/C(=O)c1ccc(F)cc1 | 102
32 | CC(C)(O)c1coc(S(=O)(=O)NC(=O)Nc2c3c(cc4c2CCC4)CCC3)c1 | 106
33 | COc1c(CCC(=O)c2cccc(Br)n2)cc(OC)c2occc12 | 10.7
34 | COc1c(/C=C/C(=O)c2ccc(Cl)cn2)cc(OC)c2occc12 | 20.3
35 | COc1c(/C=C/C(=O)c2cccc(O)c2)cc(OC)c2occc12 | 60.5
36 | COc1cc(NS(=O)(=O)C2CC2)c(OC)cc1/C=C/C(=O)c1ccc(F)cc1 | 24.8
37 | COc1c(/C=C/C(=O)c2ccco2)cc(OC)c2occc12 | 32.8
38 | COc1c(/C=C/C(=O)Nc2ccccc2)cc(OC)c2occc12 | 7.4
39 | COc1c(/C=C/C(=O)c2cccc(C)c2)cc(OC)c2occc12 | 75
40 | COc1c(/C=C/C(=O)c2cccc(N)c2)cc(OC)c2occc12 | 58.8
41 | COc1c(/C=C/C(=O)c2cccc(-c3ccccc3)n2)cc(OC)c2occc12 | 15.9
42 | COc1c(/C=C/C(=O)c2cccc(F)c2)cc(OC)c2occc12 | 51.4
43 | COc1c(/C=C/C(=O)c2ccc(Br)cc2)cc(OC)c2occc12 | 50.1

Same assay, conditions: time 80.0 min

Row | SMILES | inhibition
44 | COc1cc(/C=C/C(=O)c2ccc(F)cc2)c(OC)cc1C=C(C)C | inactive
45 | COc1c(CCC(=O)c2ccccc2)cc(OC)c2occc12 | inactive
46 | COc1cncc(-c2cc(OC)c(/C=C/C(=O)c3ccc(F)cc3)cc2OC)c1 | inactive
47 | COc1cc(-c2ccsc2)c(OC)cc1/C=C/C(=O)c1ccc(F)cc1 | inactive
48 | COc1cc(-c2cc(F)cc(F)c2)c(OC)cc1/C=C/C(=O)c1ccc(F)cc1 | inactive
49 | COc1cc(-c2cccc(Cl)c2)c(OC)cc1/C=C/C(=O)c1ccc(F)cc1 | inactive
50 | C=CC(=O)N(Cc1cc(OC)c2occc2c1OC)c1cccc(C(F)(F)F)c1 | inactive
51 | C=CC(=O)N(Cc1cc(OC)c2occc2c1OC)c1cccc(Br)n1 | inactive
52 | COc1c(/C=C/C(=O)Nc2cccc(C(F)(F)F)c2)cc(OC)c2occc12 | inactive
53 | COc1c(/C=C/C(=O)c2ccc(N)cc2)cc(OC)c2occc12 | inactive
54 | COc1cc(NS(C)(=O)=O)c(OC)cc1/C=C/C(=O)c1ccc(F)cc1 | inactive
55 | COc1cc(-c2ccccc2C)c(OC)cc1/C=C/C(=O)c1ccc(F)cc1 | inactive
56 | COc1c(CCC(=O)c2cccc(C(F)(F)F)c2)cc(OC)c2occc12 | inactive
57 | COc1c(/C=C/C(=O)Nc2cccc(Br)n2)cc(OC)c2occc12 | inactive
58 | COc1cc(-c2cn[nH]c2)c(OC)cc1/C=C/C(=O)c1ccc(F)cc1 | inactive
59 | COc1c(CCC(=O)c2ccc(F)cc2)cc(OC)c2occc12 | inactive
60 | COc1c(/C=C/C(=O)Nc2ccc(F)cc2)cc(OC)c2occc12 | inactive
